Data published in ChEMBL document CHEMBL3632592, “Identification of Highly Promising Antioxidants/Neuroprotectants Based on Nucleoside 5'-Phosphorothioate Scaffold. Synthesis, Activity, and Mechanisms of Action” (J Med Chem, 2015).
pEC50, pIC50: −log10 of the molar value.

Experiments:
[1] = Antioxidant activity assessed as ABTS radical scavenging activity after 7 mins; assay type: physicochemical
Method in brief: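 ABTS radical cation made from 7 mM ABTS with 2.45 mM persulfate (final), kept in the dark at room temperature 12–16 h. It was then diluted in water pH 7.4 to A734 0.80 and mixed with compound or Trolox standard (final 0–60 µM). A734 was read at 7 min. Percent inhibition plotted against concentration; at least three runs, in triplicate.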

[2] = Half life in human serum at 37 degC by HPLC analysis; assay type: ADME, cell-free
Method in brief: (§1)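 Nucleotides were incubated in human blood serum or RPMI-1640 at 37 °C for 0.5–24 h. Hydrolysis was followed by the change in HPLC peak integration of each analogue over time, and half-life was derived from this.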

[3] = Metal chelating activity assessed as inhibition of Fe2+-ferrozine complex formation at 200 uM after 10 mins relative to control; assay type: physicochemical
Method in brief: (§2)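 Competitive ferrozine assay. FeSO4 (final 10 µM) and ferrozine (final 20 µM) are mixed with nucleotide in DDW at final 25–200 µM and agitated 10 min at room temperature. Absorbance of the Fe(II)-ferrozine complex is read at 562 nm with and without compound, and inhibition of complex formation is calculated. Three experiments, mean ± S.D.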

Serum [4] = assay: Drug metabolism in human serum assessed as formation of adenosine at 37 degC measured over 24 hrs by HPLC analysis; assay type: ADME, cell-free
Method in brief: (§3)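 Incubation in human blood serum and in RPMI-1640 at 37 °C for 0.5–24 h. The HPLC peak integration of each nucleotide is followed over time, and half-life comes from the decay. The products AMP and adenosine are seen as HPLC peaks.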

[5] = Antioxidant activity assessed as inhibition of Fe2+-induced DMPO-OH adduct formation from H2O2 preincubated for 30 secs followed by DMPO/H2O2 addition measured after 150 secs by ESR analysis; assay type: physicochemical
Method in brief: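 Fenton/ESR spin trapping: 1 mM ammonium iron(II) sulfate was added to 5–500 µM compound, then Tris buffer pH 7.4 (final pH 7.2–7.4). After 30 s, 100 mM DMPO and 100 mM H2O2 were added (stock concentrations). The ESR spectrum was recorded 150 s after H2O2, at room temperature. DMPO-OH adduct expressed as % of control containing FeSO4, H2O2 and DMPO only.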

[6] = Metal chelating activity assessed as inhibition of Fe2+-ferrozine complex formation after 10 mins; assay type: physicochemical; method in brief: as §2
[7] = Neuroprotective activity against Fe2+-induced oxidative damage in rat primary cortical neurons assessed as cell viability after 24 hrs by MTT assay; assay type: functional, cell-based; details: Cerebral cortex neuron
Method in brief: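 Rat (1-day-old) cortical neurons were grown serum-free in DMEM/F12 with B-27 on poly-ornithine, treated with Ara-C and cultured 5 d. Cells were pretreated with nucleotide (0.01–25 µM), then exposed to FeSO4 3 µM final for 24 h. MTT 1 mg/mL was added for 2 h at 37 °C, formazan dissolved in DMSO, A550 read. Viability given as % of vehicle control; three independent experiments in triplicate.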

[8] = Half life of the compound in RPMI-1640 medium at 37 degC by HPLC analysis; assay type: ADME; method in brief: as §1
[9] = Drug level in RPMI-1640 medium treated with ADP at 37 degC measured over 24 hrs by HPLC analysis; assay type: physicochemical; method in brief: as §3
Serum [10] = assay: Drug level in human serum treated with ADP at 37 degC measured over 24 hrs by HPLC analysis; assay type: ADME, cell-free; method in brief: as §3

Structure (SMILES) | pIC50 [1] | half-life [2] [h] | inhibition (INH) [3] [%] | Drug metabolism (Serum [4]) | pIC50 [5] | pIC50 [6] | pEC50 [7] | half-life [8] [h] | Drug metabolism [9] | Drug metabolism (Serum [10])
Nc1ncnc2c1ncn2[C@@H]1O[C@H](COP(=O)(O)OP(=O)(O)O)[C@@H](O)[C@H]1O [ADENOSINE DIPHOSPHATE] | 4.52 | 1.5 | 40 | metabolite_detected | 3.77 | < 3.70 | 4.72 | 1.5 |  | 
Nc1ncnc2c1ncn2[C@@H]1O[C@H](CO)[C@@H](O)[C@H]1O [ADENOSINE] |  |  |  |  |  |  |  |  | metabolite_detected | metabolite_detected
